In assay [1] the test system is Escherichia coli. The assay can be described thus: Ratio of MIC for wild type Escherichia coli W3110 to MIC for Escherichia coli CMR300. It is filed as functional.
Assay [2] deals with Escherichia coli. Briefly: Antimicrobial activity against Escherichia coli W3110PA after 22 hrs by MTT assay. Type of assay: functional. Summed up: (§1)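 Broth microdilution (modified NCCLS) in 96-well plates, LB medium with 5% DMSO; 2-fold compound series spanning 0.0005–1, 0.0025–5 or 0.024–50 µg/mL. Cells grown to OD600 0.6, diluted 100-fold, added to wells; 22 h at 37 °C, then MTT (1 mg/mL) 3 h at 37 °C. MIC = lowest concentration with no visible colour change; triplicate.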

The test system of assay [3] is Escherichia coli. Briefly: Antimicrobial activity against wild type Escherichia coli W3110 after 22 hrs by MTT assay. It is filed as functional. As to conditions: W3110, 22 h. The method in brief: as §1
The subject of assay [4] is Pseudomonas aeruginosa. The assay can be described thus: Antimicrobial activity against Pseudomonas aeruginosa PAO1 after 22 hrs by MTT assay. Type of assay: functional. The following applies: PAO1, 22 h. The method in brief:
as §1

The test system of assay [5] is Escherichia coli. Briefly: Antimicrobial activity against Escherichia coli CMR300 after 22 hrs by MTT assay. It is filed as functional. The following applies: CMR300, 22 h. The method in brief: as §1
For assay [6], the system named is Vibrio cholerae. The assay can be described thus: Antimicrobial activity against Vibrio cholerae P4 after 22 hrs by MTT assay. The following applies: P4, 22 h. Type of assay: functional. Summed up: (§2)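 Broth microdilution in triplicate (modified NCCLS) in LB with 5% DMSO, using 2-fold compound series over 0.0005–1, 0.0025–5 or 0.024–50 µg/mL. Cells grown to OD600 0.6 were diluted 100-fold into the wells and incubated 22 h at 37 °C. A 1 mg/mL MTT solution was added for 3 h more at 37 °C. MIC = lowest concentration with no visible yellow-to-black colour change.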

The test system of assay [7] is Klebsiella pneumoniae. The assay can be described thus: Antimicrobial activity against Klebsiella pneumoniae 43816 after 22 hrs by MTT assay. Type of assay: functional. As to conditions: Klebsiella pneumoniae, 43816, 22 h. The method in brief:
as §1

Assay [8] concerns Salmonella typhimurium. Briefly: Antimicrobial activity against Salmonella enterica typhimurium LT2 after 22 hrs by MTT assay. The following applies: LT2, 22 h. It is filed as functional, Salmonella enterica subsp. enterica serovar Typhimurium. Summed up: as §1
Assay [9] has as its system Francisella novicida. Briefly: Antimicrobial activity against Francisella novicida U 112 after 22 hrs by MTT assay. It is filed as functional, Francisella tularensis subsp. novicida. The following applies: Francisella tularensis, U 112, 22 h. The method in brief:
as §2

Assay [10] relates to Francisella novicida. The assay can be described thus: Ratio of LPC-011 MIC to compound MIC for Francisella novicida U 112 after 22 hrs by MTT assay. It is filed as functional, Francisella tularensis subsp. novicida.
The target in assay [11] is T1, UDP-3-O-acyl-N-acetylglucosamine deacetylase (Escherichia coli K-12) (UniProt P0A725).
T1 sequence (whole entry): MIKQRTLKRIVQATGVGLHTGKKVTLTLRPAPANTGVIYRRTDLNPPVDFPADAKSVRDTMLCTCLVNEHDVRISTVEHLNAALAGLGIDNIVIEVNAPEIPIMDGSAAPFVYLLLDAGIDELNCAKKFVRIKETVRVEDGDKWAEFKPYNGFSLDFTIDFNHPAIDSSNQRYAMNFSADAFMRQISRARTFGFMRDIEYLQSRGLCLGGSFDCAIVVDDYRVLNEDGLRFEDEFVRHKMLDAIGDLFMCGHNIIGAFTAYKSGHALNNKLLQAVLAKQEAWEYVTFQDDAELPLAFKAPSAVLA
The assay can be described thus: Ratio of LPC-011 Ki to compound Ki for Escherichia coli LpxC enzyme.

For assay [12], the target named is T2, UDP-3-O-acyl-N-acetylglucosamine deacetylase (Escherichia coli K-12, UniProt P0A725).
T2 sequence (P0A725 whole entry): T1 sequence (whole entry)
The assay can be described thus: Inhibition of Escherichia coli LpxC enzyme using UDP-3-O-[(R)-3-hydroxymyristoyl]-N-acetyl glucosamine and [gamma-32P] UDP-3-O-[(R)-3-hydroxymyristoyl]-N-acetylglucosamine as substrate after 1 to 4 hrs.

The nature of assay [13]: Ratio of MIC for Pseudomonas aeruginosa PAO1 to MIC for Escherichia coli W3110PA. Type of assay: functional.

pKi: −log10 of the molar value. In brackets after ≈: the same amount, converted by molar mass.

From ChEMBL document CHEMBL2417424, “Synthesis, structure, and antibiotic activity of aryl-substituted LpxC inhibitors” (J Med Chem, 2013) come the findings set out here.

With `Nc1ccc(C#CC#Cc2ccc(C(=O)N[C@H](C(=O)NO)[C@H](O)c3ccc(O)cc3)cc2)cc1`, the Ratio in assay [1] is reported as 333. Moreover, the MIC is above 50 µg/mL in assay [2], 50 µg/mL (≈ 110 µM) in assay [3], above 50 µg/mL in [4] and 0.15 µg/mL (≈ 0.329 µM) in [5].

For the molecule `C[C@@H](O)[C@H](NC(=O)c1ccc(C#Cc2ccc(CN3CCOCC3)cc2)cc1)C(=O)NO`, the MIC in assay [6] turned out to be 0.16 µg/mL (≈ 0.366 µM); in assay [7] it was 0.64 µg/mL (≈ 1.46 µM); in assay [8] it was 0.16 µg/mL (≈ 0.366 µM); in assay [2], 1.3 µg/mL (≈ 2.97 µM); in assay [3], 0.2 µg/mL (≈ 0.457 µM); in [4], 1.6 µg/mL (≈ 3.66 µM). Also, the values for the MIC in [5] and in assay [9] were 0.01 µg/mL (≈ 0.0229 µM) and 3.1 µg/mL (≈ 7.09 µM), respectively.

Take `C[C@](O)(c1ccc(O)cc1)[C@H](NC(=O)c1ccc(C#CC#Cc2ccc(N)cc2)cc1)C(=O)NO`: the values for the Ratio in assay [10] and in assay [1] were 2 and 300, respectively. In addition, the MIC in [6] amounted to 0.016 µg/mL (≈ 0.0341 µM); in [7], 0.16 µg/mL (≈ 0.341 µM); in assay [8] it was 0.05 µg/mL (≈ 0.106 µM); in [2], 0.5 µg/mL (≈ 1.06 µM); in [3], 0.03 µg/mL (≈ 0.0639 µM); in assay [4], 0.7 µg/mL (≈ 1.49 µM). Further, the figures for the MIC in [5] and in [9] were 0.0001 µg/mL (≈ 0.000213 µM) and 0.63 µg/mL (≈ 1.34 µM), respectively. In addition, the Ratio Ki in assay [11] is 1.6. In [12], this molecule showed a negative logarithm of the Ki (pKi) of 10.62.

On to `Nc1ccc(C#CC#Cc2ccc(C(=O)N[C@@H](Cc3ccccc3)C(=O)NO)cc2)cc1`, for which, in assay [1], the Ratio is 450. Further, the MIC was above 50 µg/mL in assay [2], 6.3 µg/mL (≈ 14.9 µM) in assay [3], above 50 µg/mL in [4] and 0.014 µg/mL (≈ 0.0331 µM) in assay [5].

In the case of `C[C@@H](O)[C@H](NC(=O)c1ccc(C#CC#Cc2ccc(N)cc2)cc1)C(=O)NO`, the MIC came to 0.01 µg/mL (≈ 0.0265 µM) in assay [6]; 0.13 µg/mL (≈ 0.344 µM) in assay [7]; 0.024 µg/mL (≈ 0.0636 µM) in [8]; 0.32 µg/mL (≈ 0.848 µM) in [2]; 0.03 µg/mL (≈ 0.0795 µM) in assay [3]; 0.32 µg/mL (≈ 0.848 µM) in assay [4]. For the same molecule, the MIC in assay [5] was determined as 0.001 µg/mL (≈ 0.00265 µM); in assay [9], 2.5 µg/mL (≈ 6.62 µM). The Ratio in assay [1] is on record as 30.

In the case of `Nc1ccc(C#CC#Cc2ccc(C(=O)N[C@@H](Cc3c[nH]c4ccccc34)C(=O)NO)cc2)cc1`, in [1], the Ratio amounted to 208. Moreover, the minimal inhibitory concentration (MIC) in assay [2] is above 50 µg/mL; in [3], 12.5 µg/mL (≈ 27 µM); in assay [4], above 50 µg/mL; in assay [5] it was 0.06 µg/mL (≈ 0.13 µM).

Turning to `C[C@](O)(c1c[nH]nn1)[C@H](NC(=O)c1ccc(C#CC#Cc2ccc(N)cc2)cc1)C(=O)NO`, the Ratio in assay [10] is given as 2. In addition, the minimum inhibitory concentration (MIC) in assay [6] came to 0.03 µg/mL (≈ 0.0675 µM); in [7], 0.25 µg/mL (≈ 0.562 µM); in [8], 0.1 µg/mL (≈ 0.225 µM); in [2], 0.5 µg/mL (≈ 1.12 µM); in assay [3], 0.06 µg/mL (≈ 0.135 µM); in [4], 0.5 µg/mL (≈ 1.12 µM). In addition, the figures for the MIC in assay [5] and in assay [9] were 0.004 µg/mL (≈ 0.009 µM) and 1 µg/mL (≈ 2.25 µM), respectively. Also, the Ratio Ki in [11] came to 1.6. This molecule had a pKi in assay [12] of 10.62.

As for `Nc1ccc(C#CC#Cc2ccc(C(=O)N[C@@H](Cc3ccc(O)cc3)C(=O)NO)cc2)cc1`, the Ratio was found to be 3 in assay [13] and 80 in assay [1]. Besides, the minimum inhibitory concentration (MIC) in [2] is 4.7 µg/mL (≈ 10.7 µM); in assay [3], 0.8 µg/mL (≈ 1.82 µM); in assay [4], 12.5 µg/mL (≈ 28.4 µM); in assay [5], 0.01 µg/mL (≈ 0.0228 µM).

For `Nc1ccc(C#CC#Cc2ccc(C(=O)N[C@H](C(=O)NO)[C@@H](O)c3ccc(O)cc3)cc2)cc1`, the Ratio in [1] is listed as 43. In addition, the minimal inhibitory concentration (MIC) in assay [2] amounted to 0.9 µg/mL (≈ 1.98 µM); in assay [3], 0.13 µg/mL (≈ 0.285 µM); in [4], 1 µg/mL (≈ 2.2 µM); in assay [5] it was 0.003 µg/mL (≈ 0.00659 µM).

For the molecule `Nc1ccc(C#CC#Cc2ccc(C(=O)N[C@@H](Cc3c[nH]cn3)C(=O)NO)cc2)cc1`, the Ratio in assay [1] turned out to be 20. The MIC in assay [2] is 6.3 µg/mL (≈ 15.2 µM); in assay [3], 0.4 µg/mL (≈ 0.967 µM); in assay [4], 6.3 µg/mL (≈ 15.2 µM); in [5], 0.02 µg/mL (≈ 0.0484 µM).

Take `C[C@@](O)(c1ccc(O)cc1)[C@H](NC(=O)c1ccc(C#CC#Cc2ccc(N)cc2)cc1)C(=O)NO`: the Ratio in assay [1] is reported as 62. Also, the minimal inhibitory concentration (MIC) in [2] is 3.2 µg/mL (≈ 6.82 µM); in [3], 0.5 µg/mL (≈ 1.06 µM); in assay [4], 5 µg/mL (≈ 10.6 µM); in [5], 0.008 µg/mL (≈ 0.017 µM).
